From ChEMBL document CHEMBL1121713, “Synthesis and antiinflammatory activity of metabolites of piroxicam” (1981)
The source made the active and inactive calls. The rule behind the calls is not given here.

Tests used:
[1] = tested on: Rattus norvegicus; experiment: Antiinflammatory activity of compound expressed as percentage inhibition of carrageenan edema 4 hr after an oral dose of 33 mg/kg.; format: functional
How it was run: (§1)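 Rat carrageenan paw edema, subplantar carrageenan injection, per Winter et al. Oral dosing in water with 4% polyethylene glycol and 0.2% Tween 80, dilute NaOH added as needed to dissolve. Six rats per treated group, eight per vehicle-only or phenylbutazone group, run concurrently. Read-out is mean % inhibition of edema 4 h after the dose versus vehicle controls.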

[2] = tested on: Rattus norvegicus; experiment: Antiinflammatory activity of compound expressed as percentage inhibition of carrageenan edema 4 hr after an oral dose of 10 mg/kg.; format: functional; how it was run: as §1
[3] = tested on: Rattus norvegicus; experiment: Antiinflammatory activity of compound expressed as percentage inhibition of carrageenan edema 4 hr after an oral dose of 10 mg/kg; Not available; format: functional, organism-based; parameters: dose 10 mg/kg; how it was run: as §1

Row | SMILES | inhibition in vivo at 33 mg/kg [1] | inhibition in vivo at 10 mg/kg [2] | inhibition [3]
1 | CN1C(C(=O)Nc2ncccc2O)=C(O)c2ccccc2S1(=O)=O | 41% | 13% | 
2 | CN1CC(=O)c2ccccc2S1(=O)=O | 8% |  | inactive
3 | CN1C(C(=O)Nc2cc(O)ccn2)=C(O)c2ccccc2S1(=O)=O | 24% | 10% | 
4 | CN1c2c(n3ccccc3nc2=O)-c2ccccc2S1(=O)=O | 46% | 38% | 
5 | CN1C(C(=O)Nc2cccc(O)n2)=C(O)c2ccccc2S1(=O)=O | 40% | 31% | 
6 | CN1C(C(=O)Nc2ccccn2)=C(O)c2ccccc2S1(=O)=O [PIROXICAM] | 75% | 67% | 
7 | CN1C(C(=O)O)=C(O)c2ccccc2S1(=O)=O | 0% |  | 
8 | CCCCC1C(=O)N(c2ccccc2)N(c2ccccc2)C1=O [PHENYLBUTAZONE] | 50% | 35% | 
9 | CN1C(=O)c2ccccc2S1(=O)=O | 12% |  | 
10 | O=C1NS(=O)(=O)c2ccccc21 [SACCHARIN] | 0% |  | 
11 | CN1C(C(=O)Nc2ccc(O)cn2)=C(O)c2ccccc2S1(=O)=O [HYDROXY PIROXICAM METABOLITE] | 17% | 15% | 
